HIV Env fusion: inhibitors of HIV Env-mediated cell fusion; inhibition, % at 12.3 µM; HeLa-JRFL Env/CEM21 cell fusion, luciferase; 360,000 compounds, 1.1% hits;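 active means mean replicate inhibition score of at least 50 and every replicate individually at or above 50; inconclusive means only one of the two criteria met; inactive means mean below 50 and not all replicates reaching 50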;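 further: 0% = plate neutral controls and 100% = maraviroc near 300 nM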
Wnt act: activates Wnt/beta-catenin signaling in a reporter cell assay; activator, plate reader; activation, % at 9.35 µM; 300,000 compounds, 1.2% hits; AID 743398; in the data active means activation above about 30%, passing the limit was not always enough; inconclusive means no clear call, values can overlap the other calls;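 further: 0% = neutral control wells and 100% = positive control wells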
ERAP1 inh: blocks human ERAP1 aminopeptidase activity; 340,000 compounds, 0.15% hits; Q9NZ08; AID 652197; recombinant ERAP1, Leu-AMC fluorescence, 60 min; inhibition, % at 10.7 µM;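 active means mean replicate inhibition of at least 30%, or all replicates individually reaching that 30% level; inactive means mean below 30% and not every replicate reaching it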;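 further: 0% = neutral control wells and 100% = L-leucinethiol positive control wells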
Target sequence (Q9NZ08 whole entry, looked up): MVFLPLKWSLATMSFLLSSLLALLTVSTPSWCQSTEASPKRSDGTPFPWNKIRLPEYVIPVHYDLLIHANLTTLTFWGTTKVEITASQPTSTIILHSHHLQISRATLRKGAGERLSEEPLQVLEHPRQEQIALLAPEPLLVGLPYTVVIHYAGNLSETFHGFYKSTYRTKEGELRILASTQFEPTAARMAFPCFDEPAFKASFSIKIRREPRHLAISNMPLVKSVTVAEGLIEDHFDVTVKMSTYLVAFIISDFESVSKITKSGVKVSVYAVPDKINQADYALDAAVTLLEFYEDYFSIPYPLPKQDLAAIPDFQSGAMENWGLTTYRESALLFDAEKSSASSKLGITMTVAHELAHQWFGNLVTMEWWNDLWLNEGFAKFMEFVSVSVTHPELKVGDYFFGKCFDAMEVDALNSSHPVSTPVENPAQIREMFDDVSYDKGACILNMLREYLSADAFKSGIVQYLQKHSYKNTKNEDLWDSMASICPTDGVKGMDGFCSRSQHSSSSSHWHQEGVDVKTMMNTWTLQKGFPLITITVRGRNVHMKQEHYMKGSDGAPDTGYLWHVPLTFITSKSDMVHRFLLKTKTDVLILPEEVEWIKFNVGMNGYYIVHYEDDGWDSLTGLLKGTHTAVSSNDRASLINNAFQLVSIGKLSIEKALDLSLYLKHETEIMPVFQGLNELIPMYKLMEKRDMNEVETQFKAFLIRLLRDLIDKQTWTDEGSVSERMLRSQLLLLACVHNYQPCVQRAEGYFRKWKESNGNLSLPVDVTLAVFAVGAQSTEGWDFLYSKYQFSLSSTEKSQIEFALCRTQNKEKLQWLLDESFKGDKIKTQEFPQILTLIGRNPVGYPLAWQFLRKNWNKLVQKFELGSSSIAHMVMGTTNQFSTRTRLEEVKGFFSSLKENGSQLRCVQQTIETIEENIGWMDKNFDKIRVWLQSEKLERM
MITF TRPM1 HTS: activators of MITF-driven TRPM1 promoter activity in SK-MEL-5 cells. SK-MEL-5 TRPM1-promoter luciferase, 24 h; % of positive control, neutral wells = 0. activation, % at 12.5 µM. 300,000 compounds, 0.75% hits;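 active means mean activation of at least 80% with every replicate also reaching 80%; inconclusive means mean reaches 80% but some replicate falls short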;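 further: 0% = neutral control wells and 100% = parthenolide positive control wells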
esBAF inh: inhibitors of esBAF chromatin remodeling in mouse ES cells. reporter increase, % at 12.5 µM. Bmi1-luciferase knock-in reporter, 24 h; 100% = twice the neutral-well signal. 350,000 compounds, 2% hits; in the data active means activation above about 40%; inconclusive means no clear call, values can overlap the other calls;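 further: 0% = median of the plate's neutral control wells and 100% = double that signal; a rise in the Bmi1 reporter signal indicates esBAF inhibition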
Cneo AK release: causes C. neoformans cell lysis; adenylate kinase release luminescence, 4 h; normalised: neutral wells 0, clomiphene wells 100; lysis activity, % at 15 µM; 360,000 compounds, 0.2% hits; AID 651654;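 active means mean lysis activity across replicates of at least 80%, whatever share of replicates individually reach that level; inactive means mean lysis activity below 80%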
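Material: C. neoformans cells | Amount: Yeast cell density of 5 × 10^6 cells/mL | Medium: Fresh YPD growth medium | Dosing: Single dose | Times: Static 4 h at 37 °C with compound, 1 h detection | Detection: AK luminescence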
Starred values were filed as active, the others as inactive; [ ] = dose if it differs, or a comment. Most compounds without a hit are left out; they make up all but 3.5% or so of the library.

`CC(=O)NC1C(OCc2cccc(Br)c2)OC(COC(C)=O)C(OC(C)=O)C1OC(C)=O` (stereo unspecified) gave HIV Env fusion -12, Wnt act 1, ERAP1 inh -2, MITF TRPM1 HTS 4, esBAF inh -7 and Cneo AK release 1.
CCOc1ccc(N/C(C)=C\C(=O)c2ccc3c(c2)OCCO3)cc1 was read as HIV Env fusion -46, Wnt act 36*, ERAP1 inh -2 and MITF TRPM1 HTS 45.
For CC1CN(C(=O)COC(=O)c2cc(Cl)ccc2[N+](=O)[O-])CC(C)O1 (stereo unspecified) the results were HIV Env fusion -4, Wnt act -1, ERAP1 inh 3, esBAF inh -2 and Cneo AK release 15.
`Cc1ccc(S(=O)(=O)N(C)c2ccc(C(=O)N(C)Cc3nc4ccccc4c(=O)[nH]3)cc2)cc1` gave HIV Env fusion 58*, Wnt act -1, ERAP1 inh -7, MITF TRPM1 HTS -6, esBAF inh 0 and Cneo AK release 2.
CC1(C)Cc2c(sc3c2c(=O)n(-c2ccc(Cl)cc2)c(=O)n3CC(N)=O)CO1 was read as HIV Env fusion -10, Wnt act 1, ERAP1 inh -2, MITF TRPM1 HTS -11, esBAF inh -5 and Cneo AK release 3.
`CS(=O)(=O)N(CC(=O)NCc1ccccc1Cl)c1cccc([N+](=O)[O-])c1` gave HIV Env fusion 2, Wnt act -2, ERAP1 inh 2, MITF TRPM1 HTS 2, esBAF inh -1 and Cneo AK release -2.
For COc1ccc(OC)c(NC(=O)CSc2nnc(C3CCCCC3)n2-c2ccccc2)c1 the results were HIV Env fusion -84, Wnt act 57*, MITF TRPM1 HTS -19, esBAF inh 0 and Cneo AK release -1.
`CCCCOc1ccc2ccccc2c1C=O` gave HIV Env fusion -60, Wnt act 8, MITF TRPM1 HTS 55, esBAF inh 73* and Cneo AK release -2.
Cc1ccc(NC(=S)Nc2cc(C)on2)cc1 was read as HIV Env fusion -55, Wnt act 49*, ERAP1 inh 2, esBAF inh 14 and Cneo AK release 2.
C[C@@H](C(=O)NCc1ccc(S(C)(=O)=O)cc1)[C@H]1C[C@]1(C)[C@H](NC(=O)OCc1ccccc1)c1ccccc1 was read as HIV Env fusion 55*, Wnt act -2 and ERAP1 inh -5.
For Cc1ccc(-c2cc(C(=O)N3CCOCC3)c3cc(C)ccc3n2)cc1 the results were HIV Env fusion 9, Wnt act 31*, ERAP1 inh -2, MITF TRPM1 HTS 28, esBAF inh 13 and Cneo AK release -5.
Screening O=C(NC1CCCCC1)c1cc(-c2ccc(Cl)cc2)on1 returned HIV Env fusion 6, Wnt act 10, ERAP1 inh 1, MITF TRPM1 HTS 67, esBAF inh 49* and Cneo AK release -4.
Screening Cc1ccc(Nc2ncnc(-n3cccc3)n2)cc1Cl returned HIV Env fusion -124, Wnt act 53*, ERAP1 inh 1 and MITF TRPM1 HTS 41.
Screening C[C@@H](NC(=O)/C(C#N)=C/c1ccc(O)c(O)c1)c1ccccc1 returned HIV Env fusion -31, Wnt act -6, ERAP1 inh 3, MITF TRPM1 HTS 1, esBAF inh -3 and Cneo AK release 1.
For CCN(C[C@H]1N[C@@](CC)(C(=O)OC)[C@H]2C(=O)N(Cc3ccccc3)C(=O)[C@@H]12)S(=O)(=O)c1ccc(-c2ccccc2)cc1 the results were HIV Env fusion 33, Wnt act -4, ERAP1 inh -1, MITF TRPM1 HTS -1, esBAF inh -6 and Cneo AK release 0.
For Clc1ccc(Nc2ncnc3c2cnn3-c2ccccc2)cc1 the results were HIV Env fusion -44, Wnt act 13, ERAP1 inh -7, esBAF inh 85* and Cneo AK release -5.
Screening Cc1noc(C)c1NC(=O)N(C)C[C@H]1Oc2ccc(NC(=O)CCCCCC(=O)Nc3ccccc3N)cc2C(=O)N([C@@H](C)CO)C[C@@H]1C returned ERAP1 inh -4, esBAF inh 8 and Cneo AK release -2.
Screening C[C@@H]1CN([C@@H](C)CO)C(=O)c2cccc(NC(=O)Nc3cccc4ccccc34)c2O[C@H]1CN(C)CC1CC1 returned HIV Env fusion 14[16.7 µM], ERAP1 inh 1, esBAF inh 0 and Cneo AK release -4.
COc1cccc(S(=O)(=O)N2C[C@@H](O)COC[C@H]3O[C@H](CC(=O)N4CCN(C)CC4)CC[C@@H]32)c1 was read as ERAP1 inh 6, esBAF inh 3 and Cneo AK release 85*.
O=[N+]([O-])c1cc(/C=N/NC(=S)Nc2ccccc2Cl)ccc1Cl was read as HIV Env fusion 7, Wnt act -7, ERAP1 inh -5, MITF TRPM1 HTS -64, esBAF inh 46* and Cneo AK release 13.
O=C(Nc1cnc2ccccn2c1=O)c1ccc(Cl)cc1 was read as HIV Env fusion -127, MITF TRPM1 HTS 86*, esBAF inh 43* and Cneo AK release 0.
Screening O=C(C[C@@H]1CC[C@@H]2[C@H](COC[C@H](O)CN2CC2CCOCC2)O1)N1CCOCC1 returned ERAP1 inh 1, esBAF inh 0 and Cneo AK release 0.
Screening COc1ccccc1/C=C/C=N/NC(=O)c1ccccn1 returned HIV Env fusion -27, Wnt act 19, ERAP1 inh 5 and MITF TRPM1 HTS 97*.
Cc1[nH]nc(Nc2ccc(O)cc2)c1[N+](=O)[O-] was read as HIV Env fusion -15, Wnt act 9, ERAP1 inh 0 and MITF TRPM1 HTS 23.
For Clc1cccc(/C=N/Nc2nc(Cl)nc3ccccc23)c1 the results were HIV Env fusion -286, Wnt act 10, esBAF inh 52* and Cneo AK release 1.
Screening CCCNC(=O)C[C@H]1C[C@@H]2c3cc(NS(=O)(=O)c4ccc(OC)cc4)ccc3O[C@@H]2[C@H](CO)O1 returned HIV Env fusion -11[16.7 µM], esBAF inh -4 and Cneo AK release -4.
`CC(C)c1ccc(N(C(=O)c2csnn2)C(C(=O)NC2CCCC2)c2ccncc2)cc1` (stereo unspecified) gave HIV Env fusion 77*, Wnt act 2, ERAP1 inh -1, MITF TRPM1 HTS 30, esBAF inh 36 and Cneo AK release -2.
Screening CCN(CC)C(=O)c1nc(-c2cccc3ccccc23)no1 returned HIV Env fusion -19, Wnt act 75*, ERAP1 inh 1, esBAF inh 70* and Cneo AK release -18.
C[C@H]1O[C@@H](O[C@H]2[C@@H](O)C[C@H](O[C@H]3[C@@H](O)C[C@H](O[C@H]4CC[C@@]5(C)[C@H](CC[C@@H]6[C@@H]5C[C@@H](O)[C@]5(C)[C@@H](C7=CC(=O)OC7)CC[C@]65O)C4)O[C@@H]3C)O[C@@H]2C)C[C@H](O)[C@@H]1O was read as HIV Env fusion 86*, Wnt act -22, ERAP1 inh -2, MITF TRPM1 HTS -68, esBAF inh 1 and Cneo AK release 0.
Fc1ccc2nc(Nc3ccccc3)sc2c1 was read as HIV Env fusion -87, Wnt act 1, ERAP1 inh 1, MITF TRPM1 HTS inconclusive, esBAF inh 92* and Cneo AK release -1.
`O=C(c1ccccc1)c1cnc(-c2ccccc2)s1` gave HIV Env fusion -254, Wnt act 12, ERAP1 inh 2 and MITF TRPM1 HTS 39.

Compound activity (PubChem)
